# Measurements as given in ChEMBL document CHEMBL3813637, “Synthesis and Antiproliferative and Metabolic Evaluations of Novel Securinine Derivatives” (ACS Med Chem Lett, 2016).
# Test system: not listed separately
# Assay: Antiproliferative activity against human HCT116 cells assessed as reduction in cell viability at 20 uM after 72 hrs by ATPlite assay
# Type: functional
# Conditions: HCT-116, 72 h, read-out: GI
# Procedure, shortened: (§1)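 HCT-116 human colon cancer cells exposed to compound for 72 h at 20, 10 or 1 μM. Growth inhibition is expressed as percentage relative to nontreated cells.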
row,SMILES,inhibition of growth at 20 µM [%]
1,O=C1C=C2C(C#Cc3ccccc3C(F)(F)F)=C[C@@H]3C[C@@]2(O1)[C@H]1CCCCN31,100
2,COc1cccc2c1C(=O)c1c(O)c3c(c(O)c1C2=O)C[C@@](O)(C(=O)CO)C[C@@H]3O[C@H]1C[C@H](N)[C@H](O)[C@H](C)O1 [DOXORUBICIN],95.6
3,O=C1C=C2C(C#CC3C=CCCC3)=C[C@@H]3C[C@@]2(O1)[C@H]1CCCCN31 (stereo not given in full),97.3
4,Cc1ccc(C#CC2=C[C@@H]3C[C@@]4(OC(=O)C=C24)[C@H]2CCCCN32)cc1,100
5,O=C1C=C2C(c3ccco3)=C[C@@H]3C[C@@]2(O1)[C@H]1CCCCN31,45.5
6,O=C1C=C2C(C#CC3CCCCC3)=C[C@@H]3C[C@@]2(O1)[C@H]1CCCCN31,100
7,CC(C)(C)OC(=O)NCCCC#CC1=C[C@@H]2C[C@@]3(OC(=O)C=C13)[C@H]1CCCCN21,99.9
8,C[Si](C)(C)C#CC1=C[C@@H]2C[C@@]3(OC(=O)C=C13)[C@H]1CCCCN21,99.3
9,CCCCCC#CC1=C[C@@H]2C[C@@]3(OC(=O)C=C13)[C@H]1CCCCN21,97.5

# Test system: not listed separately
# Assay: Antiproliferative activity against human HCT116 cells assessed as reduction in cell viability at 10 uM after 72 hrs by ATPlite assay
# Type: functional
# Conditions: HCT-116, 72 h, read-out: GI
# Procedure, shortened: as §1
row,SMILES,inhibition of growth at 10 µM [%]
1,O=C1C=C2C(C#Cc3ccccc3C(F)(F)F)=C[C@@H]3C[C@@]2(O1)[C@H]1CCCCN31,99.9
2,COc1cccc2c1C(=O)c1c(O)c3c(c(O)c1C2=O)C[C@@](O)(C(=O)CO)C[C@@H]3O[C@H]1C[C@H](N)[C@H](O)[C@H](C)O1 [DOXORUBICIN],94.3
3,O=C1C=C2C(C#CC3C=CCCC3)=C[C@@H]3C[C@@]2(O1)[C@H]1CCCCN31 (stereo not given in full),98.1
4,Cc1ccc(C#CC2=C[C@@H]3C[C@@]4(OC(=O)C=C24)[C@H]2CCCCN32)cc1,100
5,O=C1C=C2C(c3ccco3)=C[C@@H]3C[C@@]2(O1)[C@H]1CCCCN31,23.8
6,O=C1C=C2C(C#CC3CCCCC3)=C[C@@H]3C[C@@]2(O1)[C@H]1CCCCN31,99.8
7,CC(C)(C)OC(=O)NCCCC#CC1=C[C@@H]2C[C@@]3(OC(=O)C=C13)[C@H]1CCCCN21,98.8
8,C[Si](C)(C)C#CC1=C[C@@H]2C[C@@]3(OC(=O)C=C13)[C@H]1CCCCN21,99
9,CCCCCC#CC1=C[C@@H]2C[C@@]3(OC(=O)C=C13)[C@H]1CCCCN21,96.6

# Test system: not listed separately
# Assay: Antiproliferative activity against human HL60 cells assessed as reduction in cell viability after 72 hrs by ATPlite assay
# Type: functional, cell-based
# Conditions: HL-60, 72 h
# Procedure, shortened: (§2)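 IC50 determined in human cancer cell lines (HCT-116, A-375 melanoma, HL-60, A-549). Camptothecin and etoposide served as reference compounds.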
row,SMILES,IC50 [µM]
1,Cc1ccc(C#CC2=C[C@@H]3C[C@@]4(OC(=O)C=C24)[C@H]2CCCCN32)cc1,> 10

# Test system: A549
# Assay: Antiproliferative activity against human A549 cells assessed as reduction in cell viability after 72 hrs by ATPlite assay
# Type: functional, cell-based
# Conditions: A549, 72 h
# Procedure, shortened: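 IC50 values were determined on a panel of four human cancer lines (HCT-116, A-549, HL-60, A-375), with camptothecin and etoposide as reference compounds.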
row,IC50 [µM],SMILES
1,> 10,Cc1ccc(C#CC2=C[C@@H]3C[C@@]4(OC(=O)C=C24)[C@H]2CCCCN32)cc1

# Test system: A-375
# Assay: Antiproliferative activity against human A375 cells assessed as reduction in cell viability after 72 hrs by ATPlite assay
# Type: functional, cell-based
# Conditions: A-375, 72 h
# Procedure, shortened: as §2
row,IC50 [µM],SMILES
1,1.75,Cc1ccc(C#CC2=C[C@@H]3C[C@@]4(OC(=O)C=C24)[C@H]2CCCCN32)cc1

# Test system: not listed separately
# Assay: Antiproliferative activity against human HCT116 cells assessed as reduction in cell viability at 1 uM after 72 hrs by ATPlite assay
# Type: functional
# Conditions: HCT-116, 72 h, read-out: GI
# Procedure, shortened: as §1
row,SMILES,inhibition of growth at 1 µM [%]
1,O=C1C=C2C(C#Cc3ccccc3C(F)(F)F)=C[C@@H]3C[C@@]2(O1)[C@H]1CCCCN31,55.8
2,COc1cccc2c1C(=O)c1c(O)c3c(c(O)c1C2=O)C[C@@](O)(C(=O)CO)C[C@@H]3O[C@H]1C[C@H](N)[C@H](O)[C@H](C)O1 [DOXORUBICIN],99.6
3,O=C1C=C2C(C#CC3C=CCCC3)=C[C@@H]3C[C@@]2(O1)[C@H]1CCCCN31 (stereo not given in full),3.3
4,Cc1ccc(C#CC2=C[C@@H]3C[C@@]4(OC(=O)C=C24)[C@H]2CCCCN32)cc1,64
5,O=C1C=C2C(c3ccco3)=C[C@@H]3C[C@@]2(O1)[C@H]1CCCCN31,6
6,O=C1C=C2C(C#CC3CCCCC3)=C[C@@H]3C[C@@]2(O1)[C@H]1CCCCN31,49.3
7,CC(C)(C)OC(=O)NCCCC#CC1=C[C@@H]2C[C@@]3(OC(=O)C=C13)[C@H]1CCCCN21,60.1
8,C[Si](C)(C)C#CC1=C[C@@H]2C[C@@]3(OC(=O)C=C13)[C@H]1CCCCN21,10.1
9,CCCCCC#CC1=C[C@@H]2C[C@@]3(OC(=O)C=C13)[C@H]1CCCCN21,10.2
